Measurements reported in ChEMBL document CHEMBL1127345, “Synthesis, binding properties, and 18F labeling of fluorocarazolol, a high-affinity beta-adrenergic receptor antagonist” (J Med Chem, 1994).

Assays:
Mus musculus [1] = experiment: The in vivo tissue distribution of mouse kidney with Propranolol administration after 20 min, value was fractional dose per fractional body weight of the organ; assay type: ADME, organism-based
In short: (§1)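 Male CF-1 mice (25–30 g), given 2 mg sodium pentobarbital ip 30 min before tracer. Blocked groups received propranolol iv by tail vein, 0.1 mL of 1 mg/mL. About 30 min later, 0.1 mL of [18F]tracer (1–2 mCi/mL) was injected by tail vein. Mice were killed by cervical dislocation at set times, and organs were weighed and counted. Uptake is %ID/g × body weight/100, average ± SD; n=5 for heart, brain, blood, lung, kidney, liver and bone.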

Mus musculus [2] = experiment: The in vivo tissue distribution of mouse lung with Propranolol administration after 60 min, value was fractional dose per fractional body weight of the organ; assay type: ADME, organism-based; conditions: 1 h
In short: (§2)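 Male CF-1 mice (25–30 g), anesthetised with 2 mg sodium pentobarbital ip 30 min before tracer. Where blocked, propranolol iv via tail vein (0.1 mL of […]; […]) about 30 min before tracer. Tracer given by tail vein, 0.1 mL at 1–2 mCi/mL. Mice killed by cervical dislocation at set times, organs weighed and counted. %ID/g × body weight/100 gives unitless uptake. Heart, brain, blood, lung, kidney, liver and bone n=5; average ± SD.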

Mus musculus [3] = experiment: The in vivo tissue distribution of mouse blood with Propranolol administration after 120 min, value was fractional dose per fractional body weight of the organ; assay type: ADME, organism-based; conditions: 2 h; in short: as §1
Mus musculus [4] = experiment: The in vivo tissue distribution of mouse lung with Propranolol administration after 10 min, value was fractional dose per fractional body weight of the organ; assay type: ADME, organism-based; in short: as §1
Mus musculus [5] = experiment: The in vivo tissue distribution of mouse liver without Propranolol preadministration in 60 min, value was fractional dose per fractional body weight of the organ; conditions: 1 h
Mus musculus [6] = experiment: The in vivo tissue distribution of mouse liver with Propranolol preadministration in 120 min, value was fractional dose per fractional body weight of the organ; assay type: ADME, organism-based; conditions: 2 h; in short: as §2
Mus musculus [7] = experiment: The in vivo tissue distribution of mouse liver without Propranolol preadministration in 20 min, value was fractional dose per fractional body weight of the organ
Mus musculus [8] = experiment: The in vivo tissue distribution of mouse heart with Propranolol administration after 90 min, value was fractional dose per fractional body weight of the organ; assay type: ADME, organism-based; conditions: 1.5 h; in short: as §2
Mus musculus [9] = experiment: The in vivo tissue distribution of mouse liver without Propranolol preadministration in 90 min, value was fractional dose per fractional body weight of the organ; conditions: 1.5 h
Mus musculus [10] = experiment: The in vivo tissue distribution of mouse liver with Propranolol administration after 40 min, value was fractional dose per fractional body weight of the organ; assay type: ADME, organism-based; in short: as §1
Mus musculus [11] = experiment: The in vivo tissue distribution of mouse kidney without Propranolol preadministration in 90 min, value was fractional dose per fractional body weight of the organ; conditions: 1.5 h
Mus musculus [12] = experiment: The in vivo tissue distribution of mouse blood with Propranolol administration after 40 min, value was fractional dose per fractional body weight of the organ; assay type: ADME, organism-based; in short: as §2
Mus musculus [13] = experiment: The in vivo tissue distribution of mouse blood with Propranolol administration after 90 min, value was fractional dose per fractional body weight of the organ; assay type: ADME, organism-based; conditions: 1.5 h
In short: (§3)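 Male CF-1 mice (25–30 g) anaesthetised with 2 mg sodium pentobarbital ip; blocked group given 0.1 mL of […] propranolol iv via tail vein (200 μg, 6.6 mg/kg), tracer 30 min later. 0.1 mL of 1–2 mCi/mL [18F]-labelled enantiomer iv via tail vein; killed by cervical dislocation, organs weighed and counted against weighed standards. %ID/g × body weight/100 gives unitless uptake; five mice per point (heart, blood, lung, kidney, liver, bone); mean ± SD.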

Mus musculus [14] = experiment: The in vivo tissue distribution of mouse lung without Propranolol preadministration in 60 min, value was fractional dose per fractional body weight of the organ; conditions: 1 h
Mus musculus [15] = experiment: The in vivo tissue distribution of mouse liver with Propranolol administration after 20 min, value was fractional dose per fractional body weight of the organ; assay type: ADME, organism-based; in short: as §1
Mus musculus [16] = experiment: The in vivo tissue distribution of mouse bone with Propranolol administration after 20 min, value was fractional dose per fractional body weight of the organ; assay type: ADME, organism-based, Bone element; in short: as §3
Mus musculus [17] = experiment: The in vivo tissue distribution of mouse liver without Propranolol preadministration in 40 min, value was fractional dose per fractional body weight of the organ
Mus musculus [18] = experiment: The in vivo tissue distribution of mouse brain with Propranolol administration after 90 min, value was fractional dose per fractional body weight of the organ; assay type: ADME, organism-based; conditions: 1.5 h; in short: as §2
Mus musculus [19] = experiment: The in vivo tissue distribution of mouse lung without Propranolol preadministration in 90 min, value was fractional dose per fractional body weight of the organ; conditions: 1.5 h
Mus musculus [20] = experiment: The in vivo tissue distribution of mouse kidney with Propranolol administration after 180 min, value was fractional dose per fractional body weight of the organ; assay type: ADME, organism-based; conditions: 3 h; in short: as §2
Mus musculus [21] = experiment: The in vivo tissue distribution of mouse brain without Propranolol preadministration in 40 min, value was fractional dose per fractional body weight of the organ
Mus musculus [22] = experiment: The in vivo tissue distribution of mouse heart with Propranolol preadministration in 180 min, value was fractional dose per fractional body weight of the organ; assay type: ADME, organism-based; conditions: 3 h; in short: as §1
Mus musculus [23] = experiment: The in vivo tissue distribution of mouse heart with Propranolol preadministration in 120 min, value was fractional dose per fractional body weight of the organ; assay type: ADME, organism-based; conditions: 2 h; in short: as §3
Mus musculus [24] = experiment: The in vivo tissue distribution of mouse heart with Propranolol administration after 120 min, value was fractional dose per fractional body weight of the organ; assay type: ADME, organism-based; conditions: 2 h; in short: as §1
Mus musculus [25] = experiment: The in vivo tissue distribution of mouse blood without Propranolol preadministration in 90 min, value was fractional dose per fractional body weight of the organ; conditions: 1.5 h
Mus musculus [26] = experiment: The in vivo tissue distribution of mouse bone with Propranolol administration after 40 min, value was fractional dose per fractional body weight of the organ; assay type: ADME, organism-based, Bone element; in short: as §2
Mus musculus [27] = experiment: The in vivo tissue distribution of mouse bone with Propranolol preadministration in 60 min, value was fractional dose per fractional body weight of the organ; assay type: ADME, organism-based, Bone element; conditions: 1 h; in short: as §2
Mus musculus [28] = experiment: The in vivo tissue distribution of mouse kidney without Propranolol preadministration in 40 min, value was fractional dose per fractional body weight of the organ
Mus musculus [29] = experiment: The in vivo tissue distribution of mouse brain without Propranolol preadministration in 20 min, value was fractional dose per fractional body weight of the organ
Mus musculus [30] = experiment: The in vivo tissue distribution of mouse brain without Propranolol preadministration in 120 min, value was fractional dose per fractional body weight of the organ; conditions: 2 h
Mus musculus [31] = experiment: The in vivo tissue distribution of mouse blood with Propranolol administration after 10 min, value was fractional dose per fractional body weight of the organ; assay type: ADME, organism-based; in short: as §2
Mus musculus [32] = experiment: The in vivo tissue distribution of mouse kidney without Propranolol preadministration in 120 min, value was fractional dose per fractional body weight of the organ; conditions: 2 h

SMILES | Dose/organ (Mus musculus [1]) | Dose/organ (Mus musculus [2]) | Dose/organ (Mus musculus [3]) | Dose/organ (Mus musculus [4]) | Dose/organ (Mus musculus [5]) | Dose/organ (Mus musculus [6]) | Dose/organ (Mus musculus [7]) | Dose/organ (Mus musculus [8]) | Dose/organ (Mus musculus [9]) | Dose/organ (Mus musculus [10]) | Dose/organ (Mus musculus [11]) | Dose/organ (Mus musculus [12]) | Dose/organ (Mus musculus [13]) | Dose/organ (Mus musculus [14]) | Dose/organ (Mus musculus [15]) | Dose/organ (Mus musculus [16]) | Dose/organ (Mus musculus [17]) | Dose/organ (Mus musculus [18]) | Dose/organ (Mus musculus [19]) | Dose/organ (Mus musculus [20]) | other results
CC(C[18F])NC[C@H](O)COc1cccc2[nH]c3ccccc3c12 (some centres undefined) | 2.19 | 1.1 | 0.13 | 5 | 1.32 | 0.96 | 2.54 | 0.35 | 1.09 | 1.66 | 1.33 | 0.35 | 0.34 | 5.34 | 1.85 | 0.86 | 1.7 | 0.38 | 5.88 | 0.35 | Dose/organ (Mus musculus [21]): 1.09; Dose/organ (Mus musculus [22]): 0.4; Dose/organ (Mus musculus [23]): 0.45; Dose/organ (Mus musculus [24]): 0.15; Dose/organ (Mus musculus [25]): 0.66; Dose/organ (Mus musculus [26]): 0.64; Dose/organ (Mus musculus [27]): 0.72; Dose/organ (Mus musculus [28]): 2.01; Dose/organ (Mus musculus [29]): 0.95; Dose/organ (Mus musculus [30]): 0.64; Dose/organ (Mus musculus [31]): 0.39; Dose/organ (Mus musculus [32]): 0.83
CC(C[18F])NC[C@@H](O)COc1cccc2[nH]c3ccccc3c12 (some centres undefined) | 4.43 | 1.23 | 0.3 | 5.23 | 2.56 | 0.94 | 4 | 0.48 | 1.25 | 2.11 | 1.5 | 0.57 | 0.47 | 2.39 | 3 | 0.77 | 3 | 0.42 | 1.55 | 0.33 | Dose/organ (Mus musculus [21]): 0.73; Dose/organ (Mus musculus [22]): 0.14; Dose/organ (Mus musculus [23]): 0.28; Dose/organ (Mus musculus [24]): 0.27; Dose/organ (Mus musculus [25]): 0.43; Dose/organ (Mus musculus [26]): 0.83; Dose/organ (Mus musculus [27]): 1.08; Dose/organ (Mus musculus [28]): 3.3; Dose/organ (Mus musculus [29]): 0.66; Dose/organ (Mus musculus [30]): 0.2; Dose/organ (Mus musculus [31]): 0.92; Dose/organ (Mus musculus [32]): 1
